MT1-MMP act inh – blocks activation of human MT1-MMP. HT1080 RFP-PRO-GFP cells, GFP/RFP ratio fluorescence, overnight; percent of plate control window, DMSO zero. 0.061% of 360,000 active. GFP/RFP ratio change, % at 20 µM;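 active = GFP/RFP ratio change of at least 30% with cell ATP level not reduced by more than half and red fluorescence within 50% of control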
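Test system: HT1080 RFP-PRO-GFP cells; Benchmarks: DMSO and RFP-L50D-GFP cell wells; Timing: cells overnight before dosing, compound overnight, 37 °C, 5% CO2; Compound: one 20 µM compound dose with 1% DMSO; Read-out: GFP/RFP fluorescence ratio.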
SUMO1 PPI mod – modulators of human SUMO1-mediated protein-protein interactions | P63165 | SUMO1 binding to a labelled peptide, TR-FRET, 1 h | inhibition, % at 20 µM | 0.33% of 360,000 active; in the data active = inhibition above about 37%
Target sequence (P63165 whole entry, looked up): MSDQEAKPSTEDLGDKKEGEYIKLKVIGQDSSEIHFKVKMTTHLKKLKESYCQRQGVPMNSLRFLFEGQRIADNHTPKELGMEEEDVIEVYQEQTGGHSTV
SKN-1 block – blocks SKN-1 activity in C. elegans | C. elegans VP596 Pgst-4::GFP/RFP ratio, acrylamide-induced, 24 h | inhibition, % at 21.8 µM | 0.49% of 360,000 active | AID 624304;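 active = interference check ratio from 0.5 to 1.5 plus GFP to RFP signal ratio inhibition reaching or exceeding a fixed threshold, cut at about 30% in these data, passing the limit was not always enough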
Rpn11 block – blocks the human proteasome subunit Rpn11. human 26S proteasome, Ub4-pepOG fluorescence polarization; 20S core pre-blocked with epoxomicin. inhibition, % at 20 µM. 0.59% of 360,000 active. AID 588493;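 active = inhibition at 20 µM, scaled to each plate's controls, above about 33%, limit read from the data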
CSN inh – inhibitors of human CSN-mediated cullin deneddylation; Q92905; inhibition, % at 12.5 µM; Purified CSN, SCF-Nedd8-OG deneddylation, fluorescence polarization; 0.38% of 360,000 active; AID 651999;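 active = pattern-corrected inhibition above about 35%, with an unprinted fluorescence ratio check between 0.5 and 1.5, limit read from the data, passing the limit was not always enough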;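 also: 0% = enzyme with substrate and 100% = substrate without enzyme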
Target sequence (Q92905 whole entry, looked up, one chain of several): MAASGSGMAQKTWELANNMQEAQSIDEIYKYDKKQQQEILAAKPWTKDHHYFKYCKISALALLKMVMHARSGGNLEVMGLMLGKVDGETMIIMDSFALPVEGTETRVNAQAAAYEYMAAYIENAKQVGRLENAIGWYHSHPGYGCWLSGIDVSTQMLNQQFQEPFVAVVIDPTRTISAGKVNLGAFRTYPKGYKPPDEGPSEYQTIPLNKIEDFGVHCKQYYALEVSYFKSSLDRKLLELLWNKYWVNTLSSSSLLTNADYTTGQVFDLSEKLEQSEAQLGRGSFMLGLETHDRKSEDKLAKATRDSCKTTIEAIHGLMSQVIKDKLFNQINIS
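Schedule: reaction 90 min, room temperature / Assay system: HEK293T-derived human Csn5 enzyme / Input: Csn5 at 0.24 nM final / Measure: inhibition of Csn5 cleavage, % / Control set: substrate-only high control, full reaction low control / Technique: fluorescence polarization of the substrate / Buffer or medium: Tris/NaCl/DTT buffer, pH 7.5 / Reagent: SCFSkp2-Nedd8OG substrate at 10 nM final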
DNMT1 block – blocks human DNA methyltransferase DNMT1 | P26358 | DNMT1 molecular beacon, Hinp1I cleavage, fluorescence | inhibition (reported as % activation of signal), % at 10 µM | 0.83% of 360,000 active | AID 588458; in the data active = inhibition above about 50%
The depositor's hits bear a star; x = no result shown; ! = not confirmed by another sample. A selection: hits, their analogues and other compounds. The true share with any hit is near 2.3%.

SMILES	MT1-MMP act inh	SUMO1 PPI mod	SKN-1 block	Rpn11 block	CSN inh	DNMT1 block
CCOC(=O)C1C(=O)NC(SC)=C(C#N)C1c1ccccc1F (stereo unspecified)	-0.6	1.3	-1.0	2.6	1.6	1.7
COC(=O)c1c(N)[nH]c(C(=O)c2ccccc2)c1-c1ccc(Br)cc1	3.8	0.9	11.8	x	-4.7	x
CCNc1ccc2noc3c2c1C(=O)c1ccccc1-3	-99.6	-12.0	54.0	-156.4	-72.0	62.9*
COc1cccc(CN2CCC2(C)C(=O)Nc2ccc(Cl)c(Cl)c2)c1F (stereo unspecified)	-0.2	4.3	-3.4	-3.6	-0.8	-10.6
CCCSc1nnc(NC(=O)CSc2sc3c(O)cc(=O)[nH]c3c2C#N)s1	-6.5	2.1	8.0	4.1	0.0	-1.4
O=C1NC(=S)N/C1=C/C=C/c1ccccc1	1.3	-13.8	14.7	-2.3	2.5	-0.8
S=C(NCc1ccccc1)NCc1ccc(CNC(=S)NCc2ccccc2)cc1	7.9	9.1	4.7	-2.6	-12.8	-6.3
O=C(Nc1cccnc1)c1c(O)c2cccc3c2n(c1=O)CC3	-4.7	3.5	38.1*	21.5	-4.0	1.8
Cc1ccc(S(=O)(=O)N2C[C@H]3[C@H]4C(=O)N(c5ccccc5)C(=O)[C@H]4CC(=O)[C@H]3[C@@H]2c2ccc(Cl)cc2)cc1	3.5	1.8	24.4	7.7	-2.6	-3.9
O=C(c1cccs1)N1CCN(c2ccccc2)CC1	-0.4	2.4	-2.1	-7.1	-2.8	-1.3
COc1ccc(O)c(C(=O)c2cc(SCC(=O)O)c3nc4sc5c(c4c(=O)n3c2)CCCC5)c1	-8.0	42.4*	-0.9	10.8	24.5	14.6
c1csc(-c2ccc3ccccc3n2)c1	-4.5	-14.3	43.0*	1.1	1.5	21.8
CC(C)c1ccc(NC(=O)Nc2nc(C(N)COCc3ccccc3)cs2)cc1 (stereo unspecified)	7.9	-66.7	5.3	5.3	4.8	-17.0
N/C(=N\OC(=O)c1ccoc1)c1ccc(Br)cc1	2.1	3.7	62.8*	6.7	3.7	-0.7
CC(=O)C(=Cc1cccc(C#N)c1)C(=O)c1ccccc1	-0.7	6.6	12.4	-7.6	3.4	-8.2
Cc1cccc(-n2nc3c(c2NC(=O)C2CC2)CS(=O)(=O)C3)c1C	-0.4	2.6	35.2*	2.9	1.5	2.7
Cc1c(C#N)c(O)[nH]c(=O)c1N=Nc1ccc(S(N)(=O)=O)cc1	4.7	-8.3	38.0*	6.7	0.0	1.8
CCCCNC(=O)c1nc(C2CCN(S(=O)(=O)c3cccc(C(F)(F)F)c3)CC2)oc1-c1ccccc1	-4.9	0.8	2.9	9.4	1.1	0.5
Cc1ccc(NC(=O)C2C3C=CC4(O3)C2C(=O)N(CCN2CCOCC2)C4C(=O)NC2CCCCC2)cc1C (stereo unspecified)	-0.7	7.8	7.7	7.3	0.0	0.9
Nc1c(C(=O)O)sc2nc(-c3ccccc3)cc(-c3ccc(Cl)cc3)c12	11.4	-4.4	-9.3	13.9	4.6	1.8
CCOc1ccc(-c2nc(N)ncc2Oc2cccc(OC)c2)c(O)c1	-2.8	-6.4	37.2*	-6.2	1.1	-13.9
Cc1cccc(C)c1OCC(=O)N=Nc1c(O)[nH]c2ccc(Br)cc12	-3.1	-9.4	4.5	0.6	-0.9	38.7
CCN(CC)CCCN(Cc1cc2cc3c(cc2[nH]c1=O)OCO3)C(=S)NCc1ccco1	-7.2	3.4	3.3	-2.0	5.4	-7.8
COc1ccc(C(CC(=O)N2CCCC2)c2c(OC)cc(OC)c3c(-c4ccccc4)cc(=O)oc23)cc1 (stereo unspecified)	-31.5	2.5	18.3	22.0	36.3*	93.8*
COc1cccc(C(O)c2nc(-c3ccc(OC)nc3)cs2)c1 (stereo unspecified)	2.4	-3.3	8.8	1.0	3.8	0.9
SMILES	MT1-MMP act inh	SUMO1 PPI mod	SKN-1 block	Rpn11 block	CSN inh	DNMT1 block
O=C(/C=C/c1ccc(Cl)cc1Cl)NC(=S)Nc1ccccn1	-12.2	6.0	37.6*	-3.4	-0.2	21.1
O=C(Nc1cccc(-c2nc3cccnc3s2)c1)C1c2ccccc2Oc2ccccc21	3.5	13.8	-11.1	34.5	76.2*	20.7
CCN1/C(=C(\O)c2ccccc2)C(=O)c2ccccc2S1(=O)=O	-8.8	6.7	44.1*	-0.5	1.6	-4.8
CC(=O)Nc1cc(-c2cccc(F)c2)cn2c(-c3ccc(F)cc3)cnc12	-1.3	1.1	14.3	10.8	3.7	-0.9
COc1ccc(CNCCC(c2ccc(OC)cc2)c2ccccc2OC)cc1 (stereo unspecified)	-4.2	-6.2	37.5*	-12.8	-1.6	-0.7
CCOC(=O)c1sc(NC(=O)c2ccc(OC)cc2)nc1C	-5.8	55.3*	7.2	-2.2	-0.4	0.3
O=C(N=c1ccn(-c2nc3ccccc3nc2NS(=O)(=O)c2ccc(Cl)cc2)cc1)c1cccs1	-59.0	-75.0	-6.5	36.7	11.2	39.1
CCOC(=O)C1C(=O)NC(SCC(N)=O)=C(C#N)C1c1ccccc1OCC (stereo unspecified)	-230.3	-3.3	6.9	x	43.0*	4.5
CC(=O)N(/N=C1\Sc2ccccc2C1=O)c1ccc(C)cc1C	14.8	-18.3	42.6*	9.5	7.2	-3.0
Cc1ccc(S(=O)(=O)N2CCCC(C(=O)NCCc3ccc(Cl)cc3)C2)cc1 (stereo unspecified)	-15.1	5.0	-12.4	7.1	-0.4	0.9
Cc1cc2ccccn2c1C(=O)c1ccc(N/N=C/c2ccc(C(=O)O)cc2)c([N+](=O)[O-])c1	3.2	103.7*	8.9	-31.2	1.7	88.1*
CCc1nc2c(OCc3cc(Cl)cc(Cl)c3)cccn2c1N(C=O)Cc1ccccc1	4.2	2.2	13.9	3.0	5.2	-11.7
O=C(Cc1ccc([N+](=O)[O-])cc1)NC(C(=O)O)C(O)c1cccc([N+](=O)[O-])c1 (stereo unspecified)	-0.8	-13.2	-8.3	-1.1	-1.6	0.9
N#C/C(=C\C1=C(N2CCOCC2)C(=C/c2cccc([N+](=O)[O-])c2)/CC1)C(=O)Nc1ccccc1F	14.8	-14.8	83.7	x	24.5	2.4
Clc1ccc(-c2nnc(-c3ccccc3)o2)cn1	-1.5	4.2	41.7*	-3.6	0.3	-0.1
COc1ccccc1N=Nc1c(O)[nH]c2ccc(Br)cc12	-40.6	-4.1	49.9*	x	14.9	15.8
CCOC(=O)C1=C(Nc2ccccc2)CC(C)(O)C(C(=O)OCC)C1c1ccc(Cl)cc1 (stereo unspecified)	-1.8	0.1	44.2*!	-1.8	1.8	12.1

Screening data as filed in PubChem.
